In ChEMBL document CHEMBL4689842, “EUbOPEN Chemogenomics Library wave 1” (2021):

Tested on: HEK-293T
Experiment: Multiplex assay against HEK293T;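 for Population Tubulin-Different-Phenotype (%): share of the cells with healthy nuclei that show this phenotype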
Assay type: toxicity, cell-based
Conditions: human
Outline: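 Values for tubulin, mitochondrial-mass and membrane-permeability phenotypes are per cents of cells with healthy nuclei. These cells were identified by CellPathfinder machine-learning gating of live cells that had been stained at seeding with Hoechst33342, BioTracker Green Microtubule Cytoskeleton Dye, MitoTracker Red and Annexin V Alexa Fluor 680 and imaged on a CQ1 microscope at 37°C and 5% CO2 after compound addition. The gating first set Hoechst high-intensity objects apart from normal cells, then split normal cells into healthy, pyknosed or fragmented nuclei, and pyknosed cells into mitotic or apoptotic.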

[1] = 12 h, 1 µM, compound concentration 1 uM, replicate 1
[2] = 12 h, 1 µM, compound concentration 1 uM, replicate 2
[3] = 12 h, 10 µM, compound concentration 10 uM, replicate 1
[4] = 12 h, 10 µM, compound concentration 10 uM, replicate 2
[5] = 24 h, 1 µM, compound concentration 1 uM, replicate 1
[6] = 24 h, 1 µM, compound concentration 1 uM, replicate 2
[7] = 24 h, 10 µM, compound concentration 10 uM, replicate 1
[8] = 24 h, 10 µM, compound concentration 10 uM, replicate 2
[9] = 48 h, 1 µM, compound concentration 1 uM, replicate 1
[10] = 48 h, 1 µM, compound concentration 1 uM, replicate 2
[11] = 48 h, 10 µM, compound concentration 10 uM, replicate 1
[12] = 48 h, 10 µM, compound concentration 10 uM, replicate 2

CCN1CCN(Cc2ccc(Nc3ncc(F)c(-c4cc(F)c5nc(C)n(C(C)C)c5c4)n3)nc2)CC1.CS(=O)(=O)O
Population Apoptotic (%) [1]: 60%
Population Fragmented Nuclei (%) [1]: 17%
Population Healthy Nuclei (%) [1]: 19%
Population Hoechst High Intensity Objects (%) [1]: 17%
Population Membrane Permeable-Phenotype (%) [1]: 0%
Population Mitochondria Different-Phenotype (%) [1]: 94%
Population Mitotic Cells (%) [1]: 40%
Population Normal (%) [1]: 82%
Population Pyknosed Nuclei (%) [1]: 63%
Population Tubulin-Different-Phenotype (%) [1]: 92%
Total Cell Count [1]: 249
Population Apoptotic (%) [2]: 40%
Population Fragmented Nuclei (%) [2]: 7%
Population Healthy Nuclei (%) [2]: 27%
Population Hoechst High Intensity Objects (%) [2]: 4%
Population Membrane Permeable-Phenotype (%) [2]: 14%
Population Mitochondria Different-Phenotype (%) [2]: 83%
Population Mitotic Cells (%) [2]: 59%
Population Normal (%) [2]: 95%
Population Pyknosed Nuclei (%) [2]: 64%
Population Tubulin-Different-Phenotype (%) [2]: 81%
Total Cell Count [2]: 181
Population Apoptotic (%) [3]: 74%
Population Fragmented Nuclei (%) [3]: 14%
Population Healthy Nuclei (%) [3]: 1%
Population Hoechst High Intensity Objects (%) [3]: 25%
Population Membrane Permeable-Phenotype (%) [3]: 0%
Population Mitochondria Different-Phenotype (%) [3]: 33%
Population Mitotic Cells (%) [3]: 25%
Population Normal (%) [3]: 74%
Population Pyknosed Nuclei (%) [3]: 84%
Population Tubulin-Different-Phenotype (%) [3]: 66%
Total Cell Count [3]: 289
Population Apoptotic (%) [4]: 62%
Population Fragmented Nuclei (%) [4]: 12%
Population Healthy Nuclei (%) [4]: 25%
Population Hoechst High Intensity Objects (%) [4]: 21%
Population Membrane Permeable-Phenotype (%) [4]: 2%
Population Mitochondria Different-Phenotype (%) [4]: 79%
Population Mitotic Cells (%) [4]: 37%
Population Normal (%) [4]: 79%
Population Pyknosed Nuclei (%) [4]: 62%
Population Tubulin-Different-Phenotype (%) [4]: 97%
Total Cell Count [4]: 219
Population Apoptotic (%) [5]: 63%
Population Fragmented Nuclei (%) [5]: 19%
Population Healthy Nuclei (%) [5]: 32%
Population Hoechst High Intensity Objects (%) [5]: 18%
Population Membrane Permeable-Phenotype (%) [5]: 0%
Population Mitochondria Different-Phenotype (%) [5]: 100%
Population Mitotic Cells (%) [5]: 36%
Population Normal (%) [5]: 81%
Population Pyknosed Nuclei (%) [5]: 47%
Population Tubulin-Different-Phenotype (%) [5]: 95%
Total Cell Count [5]: 253
Population Apoptotic (%) [6]: 51%
Population Fragmented Nuclei (%) [6]: 5%
Population Healthy Nuclei (%) [6]: 45%
Population Hoechst High Intensity Objects (%) [6]: 5%
Population Membrane Permeable-Phenotype (%) [6]: 2%
Population Mitochondria Different-Phenotype (%) [6]: 88%
Population Mitotic Cells (%) [6]: 48%
Population Normal (%) [6]: 94%
Population Pyknosed Nuclei (%) [6]: 48%
Population Tubulin-Different-Phenotype (%) [6]: 94%
Total Cell Count [6]: 201
Population Apoptotic (%) [7]: 72%
Population Fragmented Nuclei (%) [7]: 23%
Population Healthy Nuclei (%) [7]: 0%
Population Hoechst High Intensity Objects (%) [7]: 23%
Population Membrane Permeable-Phenotype (%) [7]: 0%
Population Mitochondria Different-Phenotype (%) [7]: 0%
Population Mitotic Cells (%) [7]: 27%
Population Normal (%) [7]: 76%
Population Pyknosed Nuclei (%) [7]: 76%
Population Tubulin-Different-Phenotype (%) [7]: 0%
Total Cell Count [7]: 287
Population Apoptotic (%) [8]: 79%
Population Fragmented Nuclei (%) [8]: 4%
Population Healthy Nuclei (%) [8]: 18%
Population Hoechst High Intensity Objects (%) [8]: 21%
Population Membrane Permeable-Phenotype (%) [8]: 3%
Population Mitochondria Different-Phenotype (%) [8]: 93%
Population Mitotic Cells (%) [8]: 20%
Population Normal (%) [8]: 78%
Population Tubulin-Different-Phenotype (%) [8]: 93%
Total Cell Count [8]: 213
Population Apoptotic (%) [9]: 58%
Population Fragmented Nuclei (%) [9]: 29%
Population Healthy Nuclei (%) [9]: 28%
Population Hoechst High Intensity Objects (%) [9]: 17%
Population Membrane Permeable-Phenotype (%) [9]: 0%
Population Mitochondria Different-Phenotype (%) [9]: 81%
Population Mitotic Cells (%) [9]: 41%
Population Normal (%) [9]: 82%
Population Pyknosed Nuclei (%) [9]: 42%
Population Tubulin-Different-Phenotype (%) [9]: 89%
Total Cell Count [9]: 254
Population Apoptotic (%) [10]: 62%
Population Fragmented Nuclei (%) [10]: 9%
Population Healthy Nuclei (%) [10]: 65%
Population Hoechst High Intensity Objects (%) [10]: 6%
Population Membrane Permeable-Phenotype (%) [10]: 1%
Population Mitochondria Different-Phenotype (%) [10]: 71%
Population Mitotic Cells (%) [10]: 37%
Population Normal (%) [10]: 93%
Population Pyknosed Nuclei (%) [10]: 24%
Population Tubulin-Different-Phenotype (%) [10]: 93%
Total Cell Count [10]: 243
Population Apoptotic (%) [11]: 80%
Population Fragmented Nuclei (%) [11]: 27%
Population Healthy Nuclei (%) [11]: 0%
Population Hoechst High Intensity Objects (%) [11]: 27%
Population Membrane Permeable-Phenotype (%) [11]: 100%
Population Mitochondria Different-Phenotype (%) [11]: 100%
Population Mitotic Cells (%) [11]: 19%
Population Normal (%) [11]: 72%
Population Pyknosed Nuclei (%) [11]: 72%
Population Tubulin-Different-Phenotype (%) [11]: 0%
Total Cell Count [11]: 291
Population Apoptotic (%) [12]: 83%
Population Fragmented Nuclei (%) [12]: 10%
Population Healthy Nuclei (%) [12]: 11%
Population Hoechst High Intensity Objects (%) [12]: 28%
Population Membrane Permeable-Phenotype (%) [12]: 11%
Population Mitochondria Different-Phenotype (%) [12]: 94%
Population Mitotic Cells (%) [12]: 16%
Population Normal (%) [12]: 71%
Population Pyknosed Nuclei (%) [12]: 77%
Population Tubulin-Different-Phenotype (%) [12]: 88%
Total Cell Count [12]: 202
